AI-2 QS mod: modulators of Vibrio harveyi AI-2 quorum sensing system; AID 2094; 300,000 tested, 0.4% active; Vibrio harveyi JMH597 AI-2 luminescence/OD600 ratio, 9 h; active compounds read low; strain lacks LuxN and CqsS sensors; 0 = neutral-control median; activity change, % at 7.5 µM; in the data active = activity change below about -75%, passing the limit was not always enough;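 also: luminescence divided by OD600 gain over 9 h not by final OD600 alone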
CAL PDZ FP-1: inhibitors of human CAL PDZ peptide binding. Q9HD26. purified CAL PDZ, TMR-peptide fluorescence polarization, 1 h. inhibition, % at 20 µM. 330,000 tested, 0.02% active. AID 504414;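 active = highest replicate inhibition of at least 40%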;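 also: plate controls were DMSO neutral control wells for no effect and unlabeled competitor peptide control wells for full effect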
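material = purified tagged CAL PDZ domain construct (CerCALP) | compound dosing = 20 µM, one dose | times = 1 h at RT | measured by = fluorescence polarization from S- and P-plane intensities, G-factor corrected | read-out = inhibition from polarization loss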
Rce1 inhib: yeast Ras-converting enzyme inhibition. calls only. 290,000 tested, 0.27% active. Q03530. yeast membranes, quenched prenylated peptide cleavage fluorescence;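 active = fall in fluorescence gain of 50% or more versus controls, with final raw signal at or below 3038400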;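 also: plate controls were neutral control wells for no effect and wells lacking membranes for full effect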
Target sequence (Q03530 whole entry, looked up): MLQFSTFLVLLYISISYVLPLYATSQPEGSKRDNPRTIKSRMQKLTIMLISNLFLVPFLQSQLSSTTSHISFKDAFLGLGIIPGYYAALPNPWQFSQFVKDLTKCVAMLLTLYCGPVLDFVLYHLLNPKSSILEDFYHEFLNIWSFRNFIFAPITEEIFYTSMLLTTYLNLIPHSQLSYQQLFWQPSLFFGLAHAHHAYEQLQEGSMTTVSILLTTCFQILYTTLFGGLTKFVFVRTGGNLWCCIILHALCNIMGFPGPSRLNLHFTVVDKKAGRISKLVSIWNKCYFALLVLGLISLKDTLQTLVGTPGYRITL
CAL PDZ FP-2: CAL PDZ (human) peptide binding inhibition | Q9HD26 | purified CAL PDZ, TMR-peptide fluorescence polarization, 1 h | inhibition, % at 24.9 µM | 300,000 tested, 0.92% active | AID 602252;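 active = mean inhibition of at least 30% with at least half of replicates also reaching 30%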;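 also: 0% = DMSO neutral control and 100% = excess unlabeled competitor peptide PRC23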
ARNT-TACC3 inh: ARNT/TACC3 interaction disruption | AID 623870 | inhibition, % at 9.99 µM | AlphaScreen His-ARNT PAS-B/GST-TACC3 binding, luminescence; TACC3 fragment carries E629A point mutation | 390,000 tested, 0.66% active;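 active = mean inhibition of replicates at least 50% and at least half of replicates each reaching 50%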;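 also: 0% = complete ARNT plus TACC3 wells and 100% = ARNT alone without TACC3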
An asterisk follows results filed as active; i = inactive; · = no result given; + = active, no number. Shown are actives, neighbours in structure and some others; about 1.7% of the full set was active somewhere.

SMILES	AI-2 QS mod	CAL PDZ FP-1	Rce1 inhib	CAL PDZ FP-2	ARNT-TACC3 inh
Cc1ccc(C)c(S(=O)(=O)Nc2cc(SCC(=O)O)c(O)c3ccccc23)c1	·	45.2*	·	17.3	54.1*
CCCN1CCCc2cc(CN)ccc21	33.2	-1.0	i	-4.9	31.9*
O=C(NCCOc1ccccc1)c1ccc2c(c1)OCO2	-26.1	-2.0	i	-4.7	-2.3
COc1cccc(C2CC(c3ccc(Br)cc3)=NN2C(=O)c2ccncc2)c1OC (centres undefined)	-7.1	-2.7	+	-3.4	27.1
CO[C@H]1CN(C)C(=O)c2cc(NS(C)(=O)=O)ccc2OC[C@@H](C)N(C(=O)C2CCCCC2)C[C@H]1C	·	·	·	·	-11.5
CN(C)CCN(Cc1cc2cc3c(cc2nc1Cl)OCO3)C(=O)c1ccco1	12.0	-2.1	i	-5.3	-3.9
O=C(Nc1cccc(Cl)c1)Nc1csc([N+](=O)[O-])c1	-91.3*	-0.5	i	·	3.4
Cc1cc(=O)oc(C)c1C(=O)NCCNC(=O)c1c(C)cc(=O)oc1C	7.8	-0.3	i	-1.0	-4.0
COc1ccc([N+](=O)[O-])c(S(=O)(=O)c2ccc(Cl)cc2)n1	-145.0*	-0.1	i	·	2.4
COCCNC(=O)c1cnn2c(C(F)(F)F)cc(-c3ccc(C)cc3)nc12	1.4	-3.6	i	-6.1	-0.4
CCn1nc(C(=O)Nc2cc(Cl)ccc2-n2cncn2)c2ccccc2c1=O	15.0	-0.8	i	57.6*	2.6
CC(C)(C)C(=O)Nc1ccccc1C(=O)Nc1ccncc1	13.9	-1.2	i	0.1	-1.0
Clc1cccc(Nc2nc(N3CCOCC3)nc(N3CCOCC3)n2)c1	0.1	-1.0	i	-3.6	-27.6
C[C@H]1CN([C@@H](C)CO)C(=O)c2cc(N(C)C)ccc2O[C@H]1CN(C)C(=O)Nc1cccc2ccccc12	·	·	·	·	2.1
O=C(NCCCC1CCCC1)C1CCC(=O)N(Cc2cccc(C(F)(F)F)c2)C1 (centres undefined)	7.5	-2.9	i	-0.3	1.8
Oc1c(C(Nc2cccc(C(F)(F)F)c2)c2cccnc2)ccc2cccnc12 (centres undefined)	23.3	-2.7	i	-1.4	20.8
Cc1cc(N=Cc2c(O)n(-c3ccc4c(c3)OCO4)c(=O)c3ccccc23)ccn1	20.8	-1.1	i	35.4*	3.3
COc1ccc(CNC(=O)CCN2C(=S)NC(C)(C)CC2C)cc1 (centres undefined)	30.5	-1.8	i	64.9*	-2.9
CN(C)C(=O)COc1ccc2ccc(=O)oc2c1	14.5	-3.1	+	-0.8	-3.6
COc1ccc(OC)c(/C=N/NC(=O)Cn2ccnc2C)c1	18.8	0.6	+	-1.8	0.1
COc1ccc(OC)c(Nc2nc(C)nc3c2oc2ccccc23)c1	22.8	0.5	i	·	8.3
CN(CCOc1ccccc1)C(=O)c1ccc2c(c1)OCO2	·	-0.1	·	62.0*	0.6
O=C(CCl)Nc1cccc(S(=O)(=O)NC2=NCCCCC2)c1	·	0.4	·	·	8.7
N#CCCN(C(=O)COC(=O)Cc1ccc(Br)cc1)c1ccccc1	29.0	-2.3	·	-4.5	1.2
O=c1[nH]c(Nc2ccccc2Cl)cc2ccccc12	39.8	0.1	i	-0.9	37.2*
SMILES	AI-2 QS mod	CAL PDZ FP-1	Rce1 inhib	CAL PDZ FP-2	ARNT-TACC3 inh
CN1CCC(=O)N(CCOc2ccccc2)CC1	31.3	0.3	i	-1.9	59.6*
CC(=O)NN1C(=O)c2ccccc2NC1c1ccoc1 (centres undefined)	14.2	-1.4	+	·	-4.1
NS(=O)(=O)c1ccc2nc(NC(=O)c3ccc4c(c3)OCCO4)sc2c1	-3.3	-0.8	i	62.8*	-16.6
CN(Cc1cnccn1)Cc1nc(Cc2ccccc2F)no1	14.0	-0.2	i	56.4*	-5.2
CC(C)c1ccc(C2OCCCO2)cc1	·	0.0	·	·	·
O=C(O)c1[nH]c2ccccc2c1C(c1ccccc1)c1c(C(=O)O)[nH]c2ccccc12	5.7	44.9*	i	56.4*	-2.1
CCN(CC)CCNC(=O)C(=O)Nc1ccc(C(=O)OC)cc1	2.2	-0.6	i	+	-4.2
O=C(COC(=O)c1cc(=O)[nH]c2ccccc12)Nc1ccc(Cl)c(S(=O)(=O)N2CCOCC2)c1	·	-5.4	·	-7.5	8.9
O=C(NCCCN1CCOCC1)C(=O)NCC1OCCN1S(=O)(=O)c1ccc(F)cc1 (centres undefined)	-3.6	-3.3	i	-3.9	8.7
CCOc1ccc2nc(SCc3ccc(F)cc3)sc2c1	3.4	-4.0	i	0.5	-10.5
O=C(CCN1CCCCC1)N[C@H]1CC[C@@H](CCNC(=O)c2cc(Cl)cc(Cl)c2)O[C@H]1CO	·	·	·	·	-34.0
O=C(CCN1CCCCC1)N[C@@H]1CC[C@@H](CCNC(=O)c2cc(Cl)cc(Cl)c2)O[C@@H]1CO	·	·	·	·	46.6*
COC(=O)c1c(NC(=O)CN(C)CC(=O)Nc2ccc(C)cc2)sc2c1CCC(C)C2 (centres undefined)	·	-0.3	·	68.6*	-13.6
CC(C)N=C(N)N=C(N)Nc1ccc(Cl)cc1	·	-0.9	·	-1.0	-2.2
O=C(CSc1ccccn1)N/N=C/c1c[nH]c2ccccc12	11.6	-0.8	i	·	21.1
CCCCN1CC(C(=O)NCc2ccc(C)cc2)CC1=O (centres undefined)	6.9	-3.6	i	·	-6.3
CCOc1ccccc1-n1c(SCC(=O)N(CC)CC)nnc1-c1ccccn1	14.5	0.2	i	·	14.2
NC(=NCCCCCCN=C(N)/N=C(\N)Nc1ccc(Cl)cc1)/N=C(\N)Nc1ccc(Cl)cc1	30.0	-5.3	+	-10.3	20.9
C[C@@H]1CN([C@@H](C)CO)C(=O)c2cc(NC(=O)CCN3CCOCC3)ccc2O[C@@H]1CN(C)C	·	·	·	·	-1.1
C/C(=N\Nc1ncnc2sc(C)c(C)c12)c1ccccn1	-88.0*	-0.4	i	9.5	·
CN(C(=O)c1ccccc1F)C(c1ccccc1)c1ccccc1	23.5	-0.4	i	41.7*	10.4
COc1ccc(Cl)cc1Nc1nc(C)nc2c1oc1ccccc12	13.9	-1.7	+	-3.5	·
Cc1ccc(C(=O)NN2C(=O)CSC2=S)cc1	18.6	-0.6	i	-3.7	-10.5
CO[C@@H]1CN(C)C(=O)c2ccc(NC(C)=O)cc2OC[C@H](C)N(CCC(F)(F)F)C[C@H]1C	·	·	·	·	0.5
c1ccc(-c2nc(-c3ccccn3)no2)cc1	15.0	-3.4	i	0.1	4.1
Cc1ccc(S(=O)(=O)c2nc(NN(C)C)sc2Cl)cc1	-3.1	8.9	i	120.5*	5.4
c1cnc2c(c1)ccc1cccnc12	2.5	-1.6	i	-4.5	64.7*
Cc1cccc(C(=O)Nc2ccc(C(=O)/C=C/c3ccncc3)cc2)c1	14.8	43.0*	i	-3.8	5.9
